# Assay outcomes deposited in PubChem by Johns Hopkins Ion Channel Center.
# An excerpt weighted towards active compounds, which were near 2.3% of everything screened.
# TRPC4 act: activators of mouse TRPC4 channel, primary screen, Fluo4 calcium, HEK293 TRPC4beta/mu-opioid cells | Fluo4 calcium fluorescence; stronger effect = higher value | B-score at 10 µM | 310,000 tested, 0.49% active;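 active = B-score above 5 SD of library B-scores, and initial fluorescence ratio not above library mean plus 5 SD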;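 note: positive B-score marks a calcium rise read as TRPC4 activation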
#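 Material: HEK293 stable line with TRPC4beta plus mu-opioid receptor; technique: Fluo4 calcium-sensitive dye fluorescence, kinetic, 1 Hz baseline; timing: Fluo4 dye loading 45 min at room temperature, 110 s recording; controls: assay buffer as low control, maximal DAMGO as high control; read-out: integrated baseline-normalised fluorescence ratio, converted to per-well B score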
# TRPC6 act: mouse TRPC6 channel activators, primary screen, cell-based, HEK293, membrane potential dye; HEK293-TRPC6 membrane potential dye fluorescence; stronger effect = higher value; B-score at 10 µM; AID 2550, 2010; Short transient receptor potential channel 6 (Mus musculus), Q61143; 310,000 tested, 0.13% active;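 active = B-score of the integrated fluorescence ratio above library mean plus 3 SD, and starting fluorescence ratio within library mean plus 5 SD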;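 note: higher score means more depolarization so channel activation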
# Target sequence (Q61143 whole entry, looked up): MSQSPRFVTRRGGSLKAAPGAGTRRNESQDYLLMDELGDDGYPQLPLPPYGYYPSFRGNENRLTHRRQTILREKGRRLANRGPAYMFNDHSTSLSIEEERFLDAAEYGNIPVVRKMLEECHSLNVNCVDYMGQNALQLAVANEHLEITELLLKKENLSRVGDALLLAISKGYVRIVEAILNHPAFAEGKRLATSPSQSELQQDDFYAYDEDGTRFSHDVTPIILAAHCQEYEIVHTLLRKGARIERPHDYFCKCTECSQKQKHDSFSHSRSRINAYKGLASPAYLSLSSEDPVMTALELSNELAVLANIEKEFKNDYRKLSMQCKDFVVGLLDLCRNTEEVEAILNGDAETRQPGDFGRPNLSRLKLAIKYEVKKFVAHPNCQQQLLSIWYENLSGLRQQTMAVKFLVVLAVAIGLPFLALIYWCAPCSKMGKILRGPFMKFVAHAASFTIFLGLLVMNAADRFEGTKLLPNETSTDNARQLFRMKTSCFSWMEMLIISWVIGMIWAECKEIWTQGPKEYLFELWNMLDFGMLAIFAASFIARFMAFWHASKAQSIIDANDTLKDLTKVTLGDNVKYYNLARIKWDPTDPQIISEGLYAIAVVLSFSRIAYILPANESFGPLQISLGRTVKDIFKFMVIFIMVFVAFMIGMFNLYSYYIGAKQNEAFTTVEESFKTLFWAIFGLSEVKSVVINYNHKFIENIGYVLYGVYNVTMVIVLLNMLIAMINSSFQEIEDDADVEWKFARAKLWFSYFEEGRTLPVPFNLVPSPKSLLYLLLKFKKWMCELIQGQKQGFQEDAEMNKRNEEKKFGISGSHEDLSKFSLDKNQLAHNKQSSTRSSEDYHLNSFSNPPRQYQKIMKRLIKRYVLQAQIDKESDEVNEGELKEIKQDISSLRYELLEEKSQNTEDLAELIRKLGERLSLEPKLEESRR
# TRPC4 block: inhibitors of mouse TRPC4 channel, primary screen, Fluo4 calcium, HEK293 TRPC4beta/mu-opioid cells; Short transient receptor potential channel 4 (Mus musculus), Q9QUQ5; DAMGO-evoked Fluo4 calcium flux; stronger effect = lower value; B-score at 10 µM; 300,000 tested, 0.39% active; AID 2247, 2010;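 active = B-score over 3 SD under the library average, no early fluorescence shift, positive overall ratio signal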
#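 Test system – stable TRPC4beta/mu-opioid receptor HEK293 cells · Probe or stimulus – DAMGO, a submaximal dose followed by a maximal one · Dosing – one concentration per compound · Signal – Fluo4 calcium fluorescence by kinetic imaging, 5 s 1 Hz baseline · Evaluation – per-well B score of integrated baseline-normalized Fluo4 ratio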
# TRPC4 potent: positive allosteric modulators of TRPC4, primary screen, cell-based, mouse TRPC4beta, HEK293 mu-opioid, Fluo-4 calcium | B-score at 10 µM | 310,000 tested, 0.42% active | DAMGO EC20, Fluo-4 Ca2+ flux; stronger effect = higher value | AID 2227, 2009;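 active = B-score of calcium response area above 5 SD of library B-scores, with initial fluorescence ratio within 5 SD of library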;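 note: B-score of integrated fluorescence ratio over time as area under calcium response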
# TRPC6 inh: mouse TRPC6 channel inhibitors, primary screen, cell-based, HEK293, membrane potential dye. ACh-evoked depolarization; stronger effect = lower value. B-score at 10 µM. Short transient receptor potential channel 6 (Mus musculus), Q61143. 310,000 tested, 1.1% active;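 active = B-score under library mean minus 3 SD, initial fluorescence not abnormally high, positive integrated signal ratio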;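 note: B-score derived from integrated fluorescence ratio over the kinetic read; more negative B-score means stronger inhibition of depolarization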
# Starred values were filed as active, the others as inactive; i = inactive.
SMILES,TRPC4 act,TRPC6 act,TRPC4 block,TRPC4 potent,TRPC6 inh
CC(C)N1CC(C(=O)Nc2ccc(C#N)cc2)CC1=O (stereo not given),i,i,i,i,i
COc1ccc(/C=C(\C#N)C(=O)N2CCOCC2)cc1Br,i,i,i,14*,i
CCOc1ccccc1C(=O)N1CCN(c2cccc(Cl)c2)CC1,i,i,i,i,i
O=C(O)CS(=O)CC(=O)Nc1cccc(C(F)(F)F)c1 (stereo not given),i,i,i,i,i
O=c1oc2ccc3ccccc3c2cc1-c1nnc(-c2ccccc2)o1,i,i,-6*,i,i
CCN(CC)c1nc(N2CCOCC2)nc2ccccc12,i,i,-6*,i,i
Cc1[nH]n(-c2ccccc2)c(=O)c1N=Nc1ccc2c(c1)OCCO2,i,i,i,i,i
Cc1ccc2[nH]c(C(=O)O)c(-c3ccccc3)c2c1,i,i,i,i,i
Cc1ccc(C)c(OCC(O)CN2CCN(CCN3C(=O)c4cccc5cccc(c45)C3=O)CC2)c1 (stereo not given),i,i,i,i,-5.1*
COC(=O)c1ccccc1NC(=O)c1cc[n+]([O-])cc1,i,i,i,i,i
Cc1cc(=O)[nH]c(N2CCN(C(=O)c3ccco3)CC2)n1,i,i,i,i,i
Clc1cc(Br)ccc1OCCn1ccnc1,84*,i,-6*,i,i
CCOC(=O)Cc1csc(NC(=O)C(CC(C)C)NC(=O)C2CCCCC2)n1 (stereo not given),i,i,i,i,i
CCN1CCN(c2nc3c(c(=O)[nH]c(=O)n3C)n2CCCc2ccccc2)CC1,i,i,i,i,i
CCC(C)NCCC(=O)Nc1ccc(Cl)c(S(=O)(=O)Nc2ccc(Cl)cc2)c1 (stereo not given),i,i,i,11*,i
NC(=O)c1nsc(C(=O)N(Cc2ccc(F)cc2)C(C(=O)NCC2CCCO2)c2ccc(O)cc2)c1N (stereo not given),i,i,-10*,i,i
Cc1cc(C(=O)c2ccc3ccccc3c2)c(C)o1,i,i,i,i,i
CCCc1cc(C(=O)Cc2ccc(C(=O)OCC)o2)c(O)cc1O,i,i,i,i,-5.5*
CNS(=O)(=O)c1ccc(NCC2COc3ccccc3O2)c([N+](=O)[O-])c1 (stereo not given),i,i,i,i,i
CC(C)/C=C/C(=O)N1CCCC(N2CCN(c3ccccc3F)CC2)C1 (stereo not given),i,i,i,i,i
CCOP(=O)(OCC)c1nc(-c2cccc3ccccc23)oc1NCc1ccccc1,i,i,i,i,i
CN(C)CCCSc1nc(-c2ccccc2)nc2c1CCC2,i,i,i,16*,i
Cc1ccc(OCC(=O)N/N=C2\CC(=O)CC(C)(C)C2)c(Br)c1,i,i,i,i,i
CCn1cc(CN2CCC(n3nccc3NC(=O)CCCc3ccccc3)CC2)cn1,43*,i,-7*,i,i
CCOC(=O)c1c(NC(=O)CSc2nnc(C)o2)sc(C)c1C,i,i,i,i,i
SMILES,TRPC4 act,TRPC6 act,TRPC4 block,TRPC4 potent,TRPC6 inh
CCCC(c1nnnn1CS(=O)(=O)c1ccc(C)cc1)N1CCN(CC)CC1 (stereo not given),i,i,i,i,i
COc1ccc2c(C)c(CCC(=O)NCCCN3CCCC3=O)c(=O)oc2c1C,i,i,-6*,i,i
O=c1ccc(-c2nc3cc(Cl)ccc3n2Cc2ccccc2)c[nH]1,i,i,i,10*,i
CC(Oc1coc(CN2CCN(C(=O)c3ccco3)CC2)cc1=O)c1ccccc1 (stereo not given),i,i,i,i,i
O=C(Nc1ccncc1)Nc1ccc(Cl)cc1,i,i,i,i,i
CN1CCN(C(=S)c2cn(Cc3ccccc3F)c3ccccc23)CC1,i,i,i,i,i
COc1ccc(CN(C2CCCCC2C)S(=O)(=O)c2ccc(S(=O)(=O)N(C)C)cc2)cc1OC (stereo not given),i,i,i,23*,i
CCCN(CCC)CCCNC(=S)Nc1ccc2nc(N3CCN(CC)CC3)cc(C)c2c1,i,i,i,i,i
CCN(CC)CCCNCC(=O)Nc1ccc(OC)c(Cl)c1,65*,i,i,i,i
O=C(NC1CCN(Cc2ccccc2)CC1)C12CC3CC(CC(C3)C1)C2,123*,i,i,i,i
CC(C)(C)[C@@H]1C=C(C(=O)NCc2ccccc2)O[C@H](OCc2ccc(CO)cc2)C1,i,i,i,13*,i
O=C(NC1CCCC1)C(c1cccnc1)N(C(=O)c1csnn1)c1ccccc1 (stereo not given),i,i,i,i,i
CCn1c(=O)c(C(=O)NNC(=O)c2ccccc2F)c(O)c2ccccc21,114*,i,i,i,i
c1csc(CNc2nc(-c3cccs3)nc3ccccc23)c1,i,i,-6*,i,i
Cn1cccc1-c1nc2ccccc2n1Cc1ccccc1,i,i,-5*,i,i
CCCNC(=O)c1ccccc1NC(=O)c1ccccc1N(C)S(=O)(=O)c1ccc(C)cc1,i,i,i,i,i
CC(CN1CCCC(C(N)=O)C1)c1ccccc1 (stereo not given),131*,i,i,i,i
CC1CC(C)CN(CCCNC(=O)C2CCCN(c3ncnc4c3nc3n4CCCCC3)C2)C1 (stereo not given),i,i,i,18*,i
CC(C)c1ccccc1NC(=S)NN(Cc1ccccc1)c1ccccc1,i,i,i,27*,i
CCN(CCNC(=O)C1CCCN(c2ncnc3c2nc2n3CCCCC2)C1)Cc1ccccc1 (stereo not given),i,i,i,19*,i
CCN(c1ccccc1)S(=O)(=O)c1ccc2c(c1)N(C(C)=O)CCS2,i,i,i,i,i
c1ccc(CN2CCN(c3nc(NCc4ccco4)c4ccccc4n3)CC2)cc1,i,i,i,i,i
